Data set [1] relates to CCRF-CEM. Description: Evaluated for the anticellular activity against CEM cells. The following applies: Homo sapiens, read-out: ID50 (the source's name). Type of data set: functional. The method in brief:
(§1)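 CEM cells, uninfected; cell count by dye exclusion; ID50 in µg/mL.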

Data set [2] relates to Rauscher murine leukemia virus. Briefly: Evaluated for the antiretroviral activity against Rauscher murine leukemia virus (R-MuLV). As to conditions: read-out: ID50 (the source's name). The format is functional. The method in brief:
(§2)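 Rauscher murine leukemia virus tested by UV-XC plaque assay; ID50 in µg/mL.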

In data set [3] the test system is Human immunodeficiency virus 1. Briefly: Evaluated for the antiretroviral activity against Human immunodeficiency virus type 1. The format is functional. As to conditions: read-out: ID50 (the source's name). The method in brief:
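CEM-F cells infected with about 30 TCID50 of HIV (LAV strain) for 45 min at 37 °C. Compound added at various concentrations, then 8-day incubation. p24 gag protein in culture supernatant measured by enzyme-capture ELISA. ID50 (µg/mL) is the dose inhibiting 50% of virus expression.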

In data set [4] the test system is guanylate kinase. Description: Evaluated for the kinetic parameter Km, with bovine brain guanylate kinase. The format is ADME, Bos taurus. As to conditions: cattle.
Data set [5] relates to Human betaherpesvirus 5. Description: Evaluated for the antiviral activity against Human cytomegalovirus (HCMV) strain AD-169 by the plaque reduction assay. The format is functional. The following applies: read-out: ID50 (the source's name). In a few lines:
(§3)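 HCMV AD169 grown and titered at 37 °C in MRC-5 human embryonic lung diploid cells. Plaque reduction assay in MRC-5 with 2-fold drug dilutions in triplicate and no-drug virus controls. ID50 is the concentration reducing plaques by 50% versus control.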

In data set [6] the test system is Human alphaherpesvirus 1. Briefly: (§4) Evaluated for the antiviral activity against Herpes simplex virus type 1 (HSV-1). Type of data set: organism-based. As to conditions: read-out: ID50 (the source's name). The method in brief: (§5)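 Plaque reduction in Vero cells: about 50 PFU HSV per well adsorbed 1 h with intermittent shaking. Inoculum removed; 10% EMEM with 2-fold drug dilutions added in triplicate, with no-drug virus controls. 48 h at 37 °C, 5% CO2, then Giemsa stain and plaque count. ID50 is the concentration giving 50% plaque reduction versus control.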

Data set [7] concerns Human alphaherpesvirus 2. Description: Evaluated for the antiviral activity against Herpes simplex virus type 2 (HSV-2) strain G by the plaque reduction assay. The following applies: read-out: ID50 (the source's name). The format is functional. In a few lines: as §5
The test system of data set [8] is Human alphaherpesvirus 1. Description: Evaluated for the antiviral activity against Herpes simplex virus type 1 (HSV-1) strain BWS by the plaque reduction assay. The format is functional. As to conditions: read-out: ID50 (the source's name). The method in brief:
as §5

Data set [9] is described as follows: Evaluated for the rate of phosphorylation with bovine brain guanylate kinase. Type of data set: ADME, Bos taurus. The following applies: cattle.
Data set [10] concerns Vero. Description: Evaluated for the antiviral activity against Vero cells by proliferation assays (in uninfected cells). Type of data set: functional. As to conditions: Chlorocebus sabaeus, read-out: ID50 (the source's name). The method in brief:
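Cell proliferation assay in uninfected Vero cells; ID50 in µg/mL.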

A short description of data set [11]: Evaluated for the dissociation constant. The format is ADME. The following applies: read-out: pKa2.
The subject of data set [12] is Human alphaherpesvirus 2. Briefly: Evaluated for the antiviral activity against Herpes simplex virus type 2 (HSV-2) with strain G by the plaque reduction assay. Type of data set: functional. As to conditions: read-out: ID50 (the source's name). In a few lines:
as §5

For data set [13], the system named is CCRF-CEM. Briefly: Evaluated for the anticellular activity against CEM cells by dye-exclusion method. The format is functional. As to conditions: Homo sapiens, read-out: ID50 (the source's name). The method in brief: as §1
Data set [14] deals with Human betaherpesvirus 5. Briefly: Evaluated for the antiviral activity against Human cytomegalovirus (HCMV) with strain AD-169 by the plaque reduction assay. The format is functional. The following applies: read-out: ID50 (the source's name). In a few lines: as §3
The species named for data set [15] is Bos taurus. Description: Evaluated for the rate of phosphorylation with bovine brain guanylate kinase. Type of data set: ADME. The following applies: cattle, in vivo.
Data set [16] relates to Human alphaherpesvirus 1. The description is as §4. The format is functional. As to conditions: read-out: ID50 (the source's name). In a few lines:
as §5

Data set [17] deals with Rauscher murine leukemia virus. Briefly: Evaluated for the antiretroviral activity against Rauscher-murine leukemia virus (R-MuLV). Type of data set: functional. As to conditions: read-out: ID50 (the source's name). The method in brief:
as §2

Data set [18] in a line: Evaluated for the second dissociation constant. Type of data set: ADME. The following applies: read-out: pKa2.

Converted amounts (≈) assume the structure as drawn. Where only a bound is given, the exact number is not on record here.

On to `Nc1nc(O)c2ncn(CCCOCP(=O)(O)O)c2n1`, for which the IC50 was more than 100 µg/mL in data set [1]; 0.04 µg/mL (≈ 0.132 µM) in data set [2]; 7.8 µg/mL (≈ 25.7 µM) in data set [3]; 6 µg/mL (≈ 19.8 µM) in data set [5]; 65.5 µg/mL (≈ 216 µM) in data set [6]; more than 100 µg/mL in data set [7]. The figures for the IC50 in [8] and in [10] were 65.5 µg/mL (≈ 216 µM) and 76 µg/mL (≈ 251 µM), respectively. Besides, in [4], the Km stood at 4.7 mM. In addition, in [9], the “Relative Vmax” value is recorded as 0.0024.
Regarding `Nc1nc(O)c2ncn(CCCCP(=O)(O)O)c2n1`, in data set [11], the pKa was 7.08. The IC50 in [12] is more than 100 µg/mL; in data set [8] it was more than 100 µg/mL; in [10] it was 100 µg/mL (≈ 348 µM).
For `Nc1ncnc2c1ncn2CCOCP(=O)(O)O` [ADEFOVIR], the IC50 is 0.05 µg/mL (≈ 0.183 µM) in data set [2]; 3 µg/mL (≈ 11 µM) in data set [3]; 0.93 µg/mL (≈ 3.4 µM) in data set [5]; 9.4 µg/mL (≈ 34.4 µM) in [7]; more than 100 µg/mL in data set [13]; 21 µg/mL (≈ 76.9 µM) in data set [8]. The IC50 in [10] is more than 100 µg/mL.
For the compound `CC(COCP(=O)(O)O)n1cnc2c(O)nc(N)nc21` (stereo not drawn), the IC50 is 0.4 µg/mL (≈ 1.32 µM) in [14]; 8.4 µg/mL (≈ 27.7 µM) in data set [3]; 3 µg/mL (≈ 9.89 µM) in data set [6]; more than 100 µg/mL in data set [13]; 3.29 µg/mL (≈ 10.9 µM) in [12]; 2.92 µg/mL (≈ 9.63 µM) in data set [8]. In addition, in [10], the IC50 was 60 µg/mL (≈ 198 µM). In addition, the Michaelis-Menten constant (Km) in data set [4] worked out at 3.9 mM. In addition, the “Relative Vmax” value in [15] was 0.073.
Turning to `Nc1nc(O)c2ncn(CCCCOCP(=O)(O)O)c2n1`, the IC50 was more than 145 µg/mL in [6], more than 100 µg/mL in data set [7], more than 100 µg/mL in data set [8] and 100 µg/mL (≈ 315 µM) in [10].
Take `Nc1nc(O)c2ncn(CCCC(F)(F)P(=O)(O)O)c2n1`: the pKa in [11] stood at 5.52. Further, the IC50 in data set [7] was more than 100 µg/mL; in [8], more than 100 µg/mL; in data set [10], 100 µg/mL (≈ 309 µM).
In the case of `Nc1nc2c(ncn2COCCO)c(=O)[nH]1` [ACYCLOVIR], the IC50 in [5] is 38.4 µg/mL (≈ 171 µM); in [7], 2.4 µg/mL (≈ 10.7 µM); in data set [8], 0.5 µg/mL (≈ 2.22 µM); in data set [10], 100 µg/mL (≈ 444 µM).
Turning to `Nc1nc2c(ncn2COCCP(=O)(O)O)c(=O)[nH]1`, the pKa in data set [11] amounted to 6.76. Besides, the IC50 in [6] was more than 145 µg/mL; in data set [12] it was more than 100 µg/mL; in data set [8] it was more than 100 µg/mL; in data set [10] it was 100 µg/mL (≈ 346 µM).
Take `Cc1cn([C@H]2C[C@H](N=[N+]=[N-])[C@@H](CO)O2)c(=O)[nH]c1=O` [ZIDOVUDINE]: the IC50 was 0.001 µg/mL (≈ 0.00374 µM) in data set [2], 0.05 µg/mL (≈ 0.187 µM) in data set [3] and more than 50 µg/mL in [13].
In the case of `Nc1nc2c(ncn2CCOCP(=O)(O)O)c(=O)[nH]1` [GS-438], the IC50 in data set [1] is 10 µg/mL (≈ 34.6 µM); in data set [3], more than 10 µg/mL; in data set [16], 0.1 µg/mL (≈ 0.346 µM); in data set [5] it was 0.04 µg/mL (≈ 0.138 µM); in data set [17], 0.001 µg/mL (≈ 0.00346 µM); in data set [7], 0.69 µg/mL (≈ 2.39 µM). Further, the IC50 in data set [8] worked out at 0.08 µg/mL (≈ 0.277 µM); in data set [10], 5 µg/mL (≈ 17.3 µM). Besides, in data set [4], the Km is 2.7 mM. Moreover, the pKa in data set [11] worked out at 6.52. The “Relative Vmax” value in data set [9] was determined as 0.11.
As for `Nc1nc(O)c2ncn(CCSCP(=O)(O)O)c2n1`, in data set [11], the pKa came out at 6.59. The figures for the IC50 in data set [7], in [8] and in data set [10] were more than 100 µg/mL, more than 100 µg/mL and 100 µg/mL (≈ 328 µM), respectively.
On to `Nc1nc2c(ncn2[C@@H]2O[C@H](COP(=O)(O)O)[C@H](O)[C@@H]2O)c(=O)[nH]1` [E626], for which, in data set [4], the Km was determined as 3.3 mM. Further, the “Relative Vmax” value in data set [9] stood at 100.
In the case of `Nc1ncnc2c1ncn2CCCOCP(=O)(O)O`, the results for the IC50 in [7], in data set [8] and in [10] were more than 100 µg/mL, more than 100 µg/mL and 100 µg/mL (≈ 348 µM), respectively.
Turning to `Cc1cn([C@H]2C[C@H](O)[C@@H](COP(=O)(O)O)O2)c(=O)[nH]c1=O` [THYMIDINE MONOPHOSPHATE], the pKa in data set [18] is 6.5.
Turning to `Nc1nc2c(ncn2[C@H]2C[C@H](O)[C@@H](COP(=O)(O)O)O2)c(=O)[nH]1`, the Km in [4] amounted to 1.2 mM. Besides, the “Relative Vmax” value in data set [9] amounted to 14.

The values are drawn from ChEMBL document CHEMBL1124745, “Acyclic purine phosphonate analogues as antiviral agents. Synthesis and structure-activity relationships” (J Med Chem, 1990).
